Results of several laboratories.
Each line is one published result; the experiments were not run side by side.
Target: Serine/threonine-protein kinase OSR1 (OXSR1, Homo sapiens, UniProt O95747)

| SMILES | test | setting | remaining binding [%] |
| --- | --- | --- | --- |
| CNC(=O)[C@@H]1CC[C@@H](n2c(-c3ccc4cnccc4c3)nc3ccc(C(=O)NCc4cccc(C(N)=O)c4)cc32)C1 | binding, competition with immobilised ligand | 1 µM | 100 |
| CC1CCCN1c1nccc(-c2cnn3ncccc23)n1 (stereo not shown) | binding | 1 µM | 100 |
| CCN1CCN(Cc2ccc(C(=O)Nc3ccc(C)c(Oc4ccc5c(c4)CC(=O)N5)c3)cc2C(F)(F)F)CC1 | binding, competition with immobilised ligand | 1 µM | 97 |
| c1cnn2ncc(-c3ccnc(N4CCC45COC5)n3)c2c1 | binding | 1 µM | 62 |
| CO[C@H]1CC[C@H](CNc2ccc(S(=O)(=O)NC(=O)c3ccc(N4CCN(CC5=C(c6ccc(Cl)cc6)CC(C)(C)CC5)CC4)cc3Oc3cnc4[nH]ccc4c3)cc2[N+](=O)[O-])CC1 | cell-free assay, competition with immobilised ligand | 1 µM | 76 |
| FC(F)(F)Oc1cccc(-c2cnc3ccc(-c4ccncc4)nn23)c1 | cell-free assay, competition with immobilised ligand | 5 µM | 82 |
| C[C@H]1CCN(c2nccc(-c3cnn4ncccc34)n2)C1 | binding | 1 µM | 76 |
| O=C(Nc1cccnn1)N1CCC(=Cc2cccc(Oc3ccc(C(F)(F)F)cn3)c2)CC1 | cell-free assay, competition with immobilised ligand | 1 µM | 100 |
| Cc1cnn2ncc(-c3ccnc(N(C)C)n3)c2c1 | binding | 1 µM | 84 |
| O=C(NCCCN1CCOCC1)c1ccc(Nc2nccc(-c3cc4ccccc4s3)n2)cc1 | binding, competition with immobilised ligand | 1 µM | 77 |
| CS(=O)(=O)c1cc(C2(NC(=O)c3cncc4c3cnn4-c3ccc(F)cc3)CC2)ccn1 | cell-free assay, competition with immobilised ligand | 1 µM | 85 |
| O=C(NCCCN1CCOCC1)c1ccc(Nc2ncc(Cl)c(-c3ccc(Cl)s3)n2)cc1 | binding, competition with immobilised ligand | 1 µM | 79 |
| C[C@@H](c1ccc(-n2cnc3c(N)ncnc32)cc1)N1CCc2nn(C)c(Cc3ccccc3)c2C1=O | binding, competition with immobilised ligand | 0.1 µM | 72 |
| COc1cnc(Nc2cccc(S(N)(=O)=O)c2)nc1N1CCN(c2ccccc2)CC1 | binding, competition with immobilised ligand | 1 µM | 90 |
| CN(c1nccc(-c2cnn3ncccc23)n1)C1CC1 | binding | 1 µM | 100 |
| NS(=O)(=O)c1cc(NC(=O)Cc2ccccc2)ccc1Oc1cccc(Cl)c1 | cell-free assay, competition with immobilised ligand | 1 µM | 78 |
| N[C@@H]1CCN(c2nccc(-c3cnn4ncccc34)n2)C1 | binding | 1 µM | 100 |
| O=C(c1ccc(Nc2ncc(Cl)c(-c3ccc(Cl)s3)n2)cc1)N1CCC(N2CCCC2)CC1 | binding, competition with immobilised ligand | 1 µM | 87 |
| Cc1cc(C)c(-n2ccn3nc(-c4cccnc4)cc23)cc1NC(=O)c1cc(C#N)cc(S(F)(F)(F)(F)F)c1 | cell-free assay, competition with immobilised ligand | 0.1 µM | 87 |
| C=CC(=O)N1CCC(C(=O)NCC(=O)N2CCN(c3nc(-c4cnc(N)nc4C(F)F)nc(N4CCOCC4)n3)CC2)CC1 | binding, competition with immobilised ligand | 1 µM | 100 |
| C[C@@H]1CN(c2cc(-c3nn(C)c4ccc(OC5(C)CC5)cc34)ncn2)C[C@H](C)O1 | cell-free assay, competition with immobilised ligand | 1 µM | 93 |
| O=C(NCC1CCOCC1)c1n[nH]cc1NC(=O)c1c(F)cccc1F | binding, competition with immobilised ligand | 1 µM | 73 |
